Experiment [1] deals with Plasmodium falciparum. Briefly: Inhibitory activity against Plasmodium falciparum FcB1.
In a further experiment the target is T1, Aminopeptidase N (Plasmodium falciparum FcB1/Columbia, UniProt O96935).
T1 sequence (O96935 whole entry): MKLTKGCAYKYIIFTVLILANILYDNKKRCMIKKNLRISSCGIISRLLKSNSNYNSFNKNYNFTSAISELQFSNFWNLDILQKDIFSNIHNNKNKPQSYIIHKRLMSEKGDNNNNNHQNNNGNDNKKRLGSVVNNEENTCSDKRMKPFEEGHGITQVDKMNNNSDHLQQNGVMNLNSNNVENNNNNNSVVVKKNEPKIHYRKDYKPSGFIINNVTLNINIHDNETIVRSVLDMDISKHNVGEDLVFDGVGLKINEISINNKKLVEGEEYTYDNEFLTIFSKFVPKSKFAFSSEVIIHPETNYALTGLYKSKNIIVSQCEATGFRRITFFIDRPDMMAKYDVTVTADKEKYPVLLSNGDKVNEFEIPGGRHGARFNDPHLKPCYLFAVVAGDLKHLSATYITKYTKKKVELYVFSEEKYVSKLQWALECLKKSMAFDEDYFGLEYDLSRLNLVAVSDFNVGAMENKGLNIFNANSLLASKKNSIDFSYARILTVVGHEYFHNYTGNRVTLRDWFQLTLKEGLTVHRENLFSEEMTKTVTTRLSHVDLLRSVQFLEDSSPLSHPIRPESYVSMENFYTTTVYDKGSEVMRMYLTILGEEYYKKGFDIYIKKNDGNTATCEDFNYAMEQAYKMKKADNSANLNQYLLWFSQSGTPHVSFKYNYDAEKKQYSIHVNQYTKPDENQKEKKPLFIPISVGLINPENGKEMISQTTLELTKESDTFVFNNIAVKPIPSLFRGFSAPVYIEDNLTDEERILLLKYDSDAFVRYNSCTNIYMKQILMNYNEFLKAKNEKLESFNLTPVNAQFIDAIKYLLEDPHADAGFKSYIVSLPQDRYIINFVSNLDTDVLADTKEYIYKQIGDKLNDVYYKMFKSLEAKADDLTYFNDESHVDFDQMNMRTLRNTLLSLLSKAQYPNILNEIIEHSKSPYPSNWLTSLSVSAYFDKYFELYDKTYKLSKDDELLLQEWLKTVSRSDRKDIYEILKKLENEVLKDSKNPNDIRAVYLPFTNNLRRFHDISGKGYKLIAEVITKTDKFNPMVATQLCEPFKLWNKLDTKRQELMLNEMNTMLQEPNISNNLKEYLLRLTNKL
In words: Inhibitory activity for Plasmodium falciparum Zinc aminopeptidase.

Experiment [2] deals with Plasmodium falciparum. In words: Inhibitory activity against Plasmodium falciparum Zinc-aminopeptidase PfA-M1 at 10 uM. The experiment is classed as functional. In a few lines:
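Native purified PfA-M1, diluted 10-fold in 25 mM Tris-HCl pH 7.4. Enzyme pre-incubated 10 min at rt with inhibitor (10 µM final, DMSO present), then Leu-pNA substrate added. Kinetics followed at 405 nm. Initial velocities normalized to the no-inhibitor control (Vmax). Single-point percent inhibition (Z' 0.82). Bestatin as reference.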

In the experiment on Plasmodium falciparum [1], `CC(C)C[C@H](NC(=O)[C@@H](O)[C@H](N)Cc1ccccc1)C(=O)O` [UBENIMEX] returned an IC50 of 29000 nM.
For `NCCC(=O)N(CCCN1CCN(CCCNc2ccnc3cc(Cl)ccc23)CC1)CC1CC1`, the IC50 against Aminopeptidase N came to 21000 nM; with Plasmodium falciparum [1], 398 nM.
In the experiment on Plasmodium falciparum [1], `CC(C)CC(C(=O)NO)C(=O)N(CCCN1CCN(CCCNc2ccnc3cc(Cl)ccc23)CC1)CC(C)C` (centres undefined) registered an IC50 of 151 nM.
As for `O=C(O)CCC(=O)N(CCCN1CCN(CCCNc2ccnc3cc(Cl)ccc23)CC1)CC1CC1`, the results for the concentration for half-maximal inhibition (IC50) at Aminopeptidase N and with Plasmodium falciparum [1] were above 10000 nM and 1380 nM, respectively. In addition, in the experiment on Plasmodium falciparum [2], 10 µM produced 22% inhibition.
As to `CC(C)CN(CCCN1CCN(CCCNc2ccnc3cc(Cl)ccc23)CC1)C(=O)CC(=O)NO`, the IC50 against Aminopeptidase N was 854 nM; in the experiment on Plasmodium falciparum [1] it was 317 nM.

These data come from ChEMBL document CHEMBL1136149, “Design, synthesis and antimalarial activity of novel, quinoline-based, zinc metallo-aminopeptidase inhibitors” (Bioorg Med Chem Lett, 2003).
